Measured values: ChEMBL document CHEMBL2040845, “Discovery of novel sulfonated small molecules that inhibit vascular tube formation” (Bioorg Med Chem Lett, 2012)
Activity calls are given as the source filed them. The calls are words filed in the database; no cut-off is given here.

Assays:
Type in all cases: functional
[1] = species on record: Bos taurus; test: Antiangiogenic activity against BLMVEC grown on RGF-BME assessed as formation of small cell clumps at 100 uM after 16 hrs by calcein staining-based microscopy
How it was run: (§1)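 1×10^5 BLMVEC premixed with test compound in MCDB-131 medium, then added to matrigel in duplicate wells. Wells received 100 μM compound. Controls were untreated wells and sulforaphane. Plates were incubated 16 hrs at 37 °C and cells were imaged by microscopy. Inhibition was scored from network morphology: branching and interconnection of tubes versus dispersed cells or short, unconnected tubes.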

[2] = species on record: Bos taurus; test: Antiangiogenic activity against BLMVEC grown on RGF-BME assessed as inhibition of tube formation at 100 uM after 16 hrs by calcein staining-based microscopy; how it was run: as §1
[3] = system: Endothelial cell; test: Antiangiogenic activity against BLMVEC grown on RGF-BME assessed as dispersed endothelial cells at 100 uM after 16 hrs by calcein staining-based microscopy; conditions: Bos taurus; how it was run: as §1
[4] = species on record: Bos taurus; test: Antiangiogenic activity against BLMVEC grown on RGF-BME assessed as inhibition of branching at 100 uM after 16 hrs by calcein staining-based microscopy; how it was run: as §1
[5] = species on record: Bos taurus; test: Antiangiogenic activity against BLMVEC grown on RGF-BME assessed as inhibition of tube-like network formation at 100 uM after 16 hrs by calcein staining-based microscopy; how it was run: as §1

Row | SMILES | Activity [1] | inhibition [2] | Activity [3] | inhibition [4] | inhibition [5]
1 | O=c1c(OS(=O)(=O)O)c(-c2ccc(OS(=O)(=O)O)c(OS(=O)(=O)O)c2)oc2cc(OS(=O)(=O)O)ccc12 | inactive | inactive | inactive | inactive | inactive
2 | O=c1cc(-c2ccc(OS(=O)(=O)O)cc2)oc2cc(OS(=O)(=O)O)cc(OS(=O)(=O)O)c12 | Active | Active | Active | – | Active
3 | C[C@]12CC[C@@H]3c4ccc(OS(=O)(=O)O)cc4CC[C@H]3[C@@H]1CC[C@@H]2O | Active | Active | Active | – | Active
4 | O=C(c1ccc(OS(=O)(=O)O)c(OS(=O)(=O)O)c1)N1CCc2cc(OS(=O)(=O)O)c(OS(=O)(=O)O)cc2C1 | inactive | inactive | inactive | inactive | inactive
5 | CCOC(=O)[C@@H]1Cc2cc(OS(=O)(=O)O)c(OS(=O)(=O)O)cc2CN1C(=O)c1cc(OS(=O)(=O)O)c(OS(=O)(=O)O)c(OS(=O)(=O)O)c1 | inactive | inactive | inactive | inactive | inactive
6 | O=C(c1cc(OS(=O)(=O)O)c(OS(=O)(=O)O)c(OS(=O)(=O)O)c1)N1CCc2cc(OS(=O)(=O)O)c(OS(=O)(=O)O)cc2C1 | inactive | inactive | inactive | inactive | inactive
7 | O=C1c2c(cc(OS(=O)(=O)O)cc2OS(=O)(=O)O)O[C@@H](c2ccc(OS(=O)(=O)O)c(OS(=O)(=O)O)c2)[C@H]1OS(=O)(=O)O | inactive | inactive | inactive | inactive | inactive
8 | CCOC(=O)[C@@H]1Cc2cc(OS(=O)(=O)O)c(OS(=O)(=O)O)cc2CN1C(=O)c1ccc(OS(=O)(=O)O)c(OS(=O)(=O)O)c1 | inactive | inactive | inactive | inactive | inactive
9 | O=c1c(OS(=O)(=O)O)c(-c2ccc(OS(=O)(=O)O)cc2OS(=O)(=O)O)oc2ccc(OS(=O)(=O)O)cc12 | inactive | inactive | inactive | inactive | inactive
10 | O=c1c(OS(=O)(=O)O)c(-c2ccccc2OS(=O)(=O)O)oc2ccccc12 | Active | Active | Active | – | Active
11 | O=C(CCc1ccc(OS(=O)(=O)O)cc1)c1c(OS(=O)(=O)O)cc(OS(=O)(=O)O)cc1OS(=O)(=O)O | Active | Active | Active | – | Active
12 | O=c1c(OS(=O)(=O)O)c(-c2ccc(OS(=O)(=O)O)c(OS(=O)(=O)O)c2)oc2cc(OS(=O)(=O)O)cc(OS(=O)(=O)O)c12 | inactive | inactive | inactive | inactive | inactive
13 | O=C1c2c(cc(OS(=O)(=O)O)cc2OS(=O)(=O)O)O[C@@H](c2ccc(OS(=O)(=O)O)c(OS(=O)(=O)O)c2)[C@@H]1OS(=O)(=O)O | inactive | inactive | inactive | inactive | inactive
14 | O=c1cc(-c2ccc(OS(=O)(=O)O)c(OS(=O)(=O)O)c2)oc2cc(OS(=O)(=O)O)cc(OS(=O)(=O)O)c12 | Active | Active | Active | – | Active
